Activity calls are given as the source filed them. The rule behind the calls is not given here.
Assays:
4T1 [1] = experiment: Induction of cell cycle arrest in mouse 4T1 cells assessed as accumulation at G0/G1 phase at 0.4 mM incubated for 24 hrs by PI staining based flow cytometric analysis (reference value: 37.78%); format: functional
4T1 [2] = experiment: Antitumour activity against mouse 4T1 cells xenografted in BALB/c mouse assessed as increase in cytotoxic tumor cell death at 10 mg/kg administered intratumorally and measured after 24 days by H and E staining based inverted optical microscopic method; format: functional, organism-based
How it was run: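 BALB/c mice bearing subcutaneous 4T1 tumours received 6 doses at 10 mg/kg body weight, matched for YSL monomer molar amount, with saline as control. Tumour sections were stained for H&E, CD31, Ki-67 and TUNEL. n = 5.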

4T1 [3] = experiment: Antitumour activity against mouse 4T1 cells xenografted in BALB/c mouse assessed as reduction in size of lung tumor metastatic nodules at 10 mg/kg administered intratumorally and measured after 24 days by H and E staining based inverted optical microscopic method; format: functional, organism-based
How it was run: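 After 6 doses of 10 mg/kg to 4T1 tumour-bearing BALB/c mice (saline control), lungs were photographed whole and examined histopathologically for the number and size of metastatic nodules.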

[4] = Toxicity in BALB/c mouse xenografted with mouse 4T1 cells assessed as induction of morphological lesions in spleen at 10 mg/kg administered intratumorally and measured after 24 days by H and E staining based inverted optical microscopic method; format: organism-based; details: in vivo, other, 576 h
[5] = Stability in fetal bovine serum assessed as parent compound remaining measured after 12 hrs by RP-HPLC analysis; format: ADME, cell-free, Bos taurus; details: cattle, read-out: Stability
How it was run: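 Peptides incubated in serum, and the fraction of intact YSL was measured over time up to 12 h, including a 4 h point.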

[6] = Toxicity in BALB/c mouse xenografted with mouse 4T1 cells assessed as induction of morphological lesions in kidney at 10 mg/kg administered intratumorally and measured after 24 days by H and E staining based inverted optical microscopic method; format: organism-based; details: in vivo, other, 576 h
[7] = Toxicity in BALB/c mouse xenografted with mouse 4T1 cells assessed as change in serum creatinine level at 10 mg/kg administered intratumorally and measured after 24 days; format: organism-based; details: in vivo, other, 576 h
4T1 [8] = experiment: Antiproliferative activity against mouse 4T1 cells assessed as cell death at 0.2 mM incubated for 24 hrs by MTT assay relative to control; format: functional
How it was run: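 Mouse 4T1 breast cancer cells exposed for 24 h (doses include 0.1 and 0.2 mM), then read by MTT for viability or cell death. Mean ± SD, n = 6.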

4T1 [9] = experiment: Inhibition of cell migration in mouse 4T1 cells assessed as migration frequency at 0.2 mM incubated for 24 hrs by crystal violet staining based transwell assay relative to control; format: functional; design: scale not given: the % may be the effect or the level left
How it was run: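 4T1 cells, Transwell migration with 24 h exposure to 0.2 mM. Migration rate comes from counting cells on the bottom of the porous membrane. Mean ± SD, n = 3.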

COC(=O)[C@H](CCCCNC(=O)[C@H](CCCCNC(=O)[C@H](CCCCNC(=O)[C@H](CC(C)C)NC(=O)[C@H](CO)NC(=O)[C@@H](N)Cc1ccc(O)cc1)NC(=O)[C@H](CC(C)C)NC(=O)[C@H](CO)NC(=O)[C@@H](N)Cc1ccc(O)cc1)NC(=O)[C@H](CCCCNC(=O)[C@H](CC(C)C)NC(=O)[C@H](CO)NC(=O)[C@@H](N)Cc1ccc(O)cc1)NC(=O)[C@H](CC(C)C)NC(=O)[C@H](CO)NC(=O)[C@@H](N)Cc1ccc(O)cc1)NC(=O)[C@H](CCCCNC(=O)[C@H](CCCCNC(=O)[C@H](CC(C)C)NC(=O)[C@H](CO)NC(=O)[C@@H](N)Cc1ccc(O)cc1)NC(=O)[C@H](CC(C)C)NC(=O)[C@H](CO)NC(=O)[C@@H](N)Cc1ccc(O)cc1)NC(=O)[C@H](CCCCNC(=O)[C@H](CC(C)C)NC(=O)[C@H](CO)NC(=O)[C@@H](N)Cc1ccc(O)cc1)NC(=O)[C@H](CC(C)C)NC(=O)[C@H](CO)NC(=O)[C@@H](N)Cc1ccc(O)cc1
Activity (4T1 [1]): 44.44%
Activity (4T1 [2]): Active
Activity (4T1 [3]): Active
Activity [4]: Non-Toxic
remaining at 12 h [5]: > 80%
Activity [6]: Non-Toxic
Activity [7]: Non-Toxic
Activity (4T1 [8]): 20%
Activity (4T1 [9]): 10%
